Measured values taken from ChEMBL document CHEMBL5724801, “EUbOPEN Chemogenomics Library - Multiplex” (2024).
Where “and” joins values, the source holds several entries; their conditions need not be identical. Equal entries are not always repeated.

tested on: HEK-293T; assay: Multiplex assay against HEK293T; type: toxicity, cell-based; details: human, 12 h, 1 µM, compound concentration 1 uM
How it was run: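 At seeding, live cells were stained with Hoechst33342, BioTracker Green Microtubule Cytoskeleton Dye, MitoTracker Red and Annexin V Alexa Fluor 680. After compound addition they were imaged on a CQ1 microscope at 37°C and 5% CO2, and CellPathfinder machine-learning gating sorted them into Hoechst high-intensity objects or normal cells, with normal cells further split into healthy, pyknosed or fragmented nuclei and pyknosed cells into mitotic or apoptotic. Tubulin, mitochondrial-mass and membrane-permeability phenotypes are given as per cents of cells with healthy nuclei.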

Row | Structure (SMILES) | Population Apoptotic (%) | Population Fragmented Nuclei (%) | Population Hoechst High Intensity Objects (%) | Population Membrane Permeable-Phenotype (%) | Population Mitochondria Different-Phenotype (%) | Population Mitotic Cells (%) | Population Normal (%) | Population Pyknosed Nuclei (%) | Total Cell Count | Population Healthy Nuclei (%)
1 | COc1ccc(-n2c(C)c([N+](=O)[O-])c3ccc(O)cc32)cc1 | 6.21% and 10.43% | 1.16% and 7.69% | 0% | 1.02% and 0% | 36.04% and 17.65% | 93.79% and 89.57% | 100% | 41.91% and 80.42% | 346 and 143 | –
2 | COc1cc(C(=O)N(CCCc2ccccc2)Cc2ccc(CC(=O)O)cc2)cc(OC)c1C | 45% and 44% | 7% and 6% | 5% and 4% | 0% | 47% and 50% | 55% | 94% and 95% | 10% and 9% | 395 and 410 | 82% and 84%
3 | O=C1c2c(Br)c(Br)c(Br)c(Br)c2C(=O)N1c1ncc[nH]1 | 13.1% and 15.91% | 2.88% and 4.84% | 0% | 0.52% and 0% | 30.21% and 20% | 86.9% and 84.09% | 100% | 41.79% and 70.97% | 347 and 124 | 55.33% and 24.19%
4 | Cc1onc(-c2ccccc2Cl)c1C(=O)N(C)c1ccc(Cl)cc1 | 35% and 37% | 8% and 3% | 9% and 6% | 0% | 41% and 59% | 64% and 62% | 90% and 93% | 12% | 375 and 320 | 79% and 84%

same assay, conditions: human, 12 h, 1 µM, compound concentration 1 uM

Row | Structure (SMILES) | Population Tubulin-Different-Phenotype (%)
5 | COc1cc(C(=O)N(CCCc2ccccc2)Cc2ccc(CC(=O)O)cc2)cc(OC)c1C | 31% and 19%
6 | Cc1onc(-c2ccccc2Cl)c1C(=O)N(C)c1ccc(Cl)cc1 | 25%

same assay, conditions: human, 12 h, 10 µM, compound concentration 10 uM

Row | Structure (SMILES) | Population Apoptotic (%) | Population Fragmented Nuclei (%) | Population Hoechst High Intensity Objects (%) | Population Membrane Permeable-Phenotype (%) | Population Mitochondria Different-Phenotype (%) | Population Mitotic Cells (%) | Population Normal (%) | Population Pyknosed Nuclei (%) | Population Healthy Nuclei (%) | Population Tubulin-Different-Phenotype (%)
7 | COc1ccc(-n2c(C)c([N+](=O)[O-])c3ccc(O)cc32)cc1 | 9.49% and 17.86% | 2.91% and 1.47% | 0.24% and 0.73% | 0.41% and 0% | 38.27% and 18.18% | 90.51% and 82.14% | 99.76% and 99.27% | 38.26% and 82.35% | – | –
8 | COc1cc(C(=O)N(CCCc2ccccc2)Cc2ccc(CC(=O)O)cc2)cc(OC)c1C | 30% and 47% | 6% and 4% | 8% and 6% | 1% and 0% | 46% and 67% | 70% and 52% | 91% and 93% | 15% and 13% | 77% and 82% | 52% and 44%
9 | O=C1c2c(Br)c(Br)c(Br)c(Br)c2C(=O)N1c1ncc[nH]1 | 11.88% and 18.7% | 3.09% and 4.38% | 0.28% and 0% | 0.82% and 0% | 30.74% and 20% | 88.12% and 81.3% | 99.72% and 100% | 28.37% and 76.88% | – | –
10 | Cc1onc(-c2ccccc2Cl)c1C(=O)N(C)c1ccc(Cl)cc1 | 38% and 45% | 7% and 4% | 12% and 6% | 0% | 49% and 65% | 61% and 54% | 87% and 93% | 13% and 14% | 79% and 80% | 43% and 35%

same assay, conditions: human, 12 h, 10 µM, compound concentration 10 uM

Row | Structure (SMILES) | Total Cell Count
11 | COc1cc(C(=O)N(CCCc2ccccc2)Cc2ccc(CC(=O)O)cc2)cc(OC)c1C | 431 and 438
12 | O=C1c2c(Br)c(Br)c(Br)c(Br)c2C(=O)N1c1ncc[nH]1 | 357 and 160
13 | Cc1onc(-c2ccccc2Cl)c1C(=O)N(C)c1ccc(Cl)cc1 | 357 and 330

same assay, conditions: human, 24 h, 1 µM, compound concentration 1 uM

Row | Structure (SMILES) | Population Apoptotic (%) | Population Fragmented Nuclei (%) | Population Healthy Nuclei (%) | Population Hoechst High Intensity Objects (%) | Population Membrane Permeable-Phenotype (%) | Population Mitochondria Different-Phenotype (%) | Population Mitotic Cells (%) | Population Normal (%) | Population Pyknosed Nuclei (%) | Population Tubulin-Different-Phenotype (%)
14 | COc1ccc(-n2c(C)c([N+](=O)[O-])c3ccc(O)cc32)cc1 | 11.43% and 19% | 1.47% and 4.73% | 72.84% and 27.7% | 0% | 0.76% and 2.44% | 19.9% and 19.51% | 88.57% and 81% | 100% | 25.69% and 67.57% | –
15 | COc1cc(C(=O)N(CCCc2ccccc2)Cc2ccc(CC(=O)O)cc2)cc(OC)c1C | 32% and 48% | 7% | 78% and 82% | 5% and 3% | 0% | 27% and 26% | 67% and 51% | 94% and 96% | 14% and 9% | 15% and 10%
16 | O=C1c2c(Br)c(Br)c(Br)c(Br)c2C(=O)N1c1ncc[nH]1 | 7.29% and 20.59% | 2.82% and 1.69% | 81.23% and 40.68% | 0% | 0.41% and 0% | 13.29% and 6.25% | 92.71% and 79.41% | 100% | – | 8.59% and 6.25%
17 | Cc1onc(-c2ccccc2Cl)c1C(=O)N(C)c1ccc(Cl)cc1 | 23% and 42% | 9% and 5% | 81% | 5% and 3% | 1% | 21% and 44% | 76% and 57% | 94% and 96% | 9% and 12% | 14% and 18%

same assay, conditions: human, 24 h, 1 µM, compound concentration 1 uM

Row | Structure (SMILES) | Total Cell Count
18 | COc1cc(C(=O)N(CCCc2ccccc2)Cc2ccc(CC(=O)O)cc2)cc(OC)c1C | 483 and 507
19 | Cc1onc(-c2ccccc2Cl)c1C(=O)N(C)c1ccc(Cl)cc1 | 523 and 383

same assay, conditions: human, 24 h, 10 µM, compound concentration 10 uM

Row | Structure (SMILES) | Population Apoptotic (%) | Population Fragmented Nuclei (%) | Population Healthy Nuclei (%) | Population Hoechst High Intensity Objects (%) | Population Membrane Permeable-Phenotype (%) | Population Mitochondria Different-Phenotype (%) | Population Mitotic Cells (%) | Population Normal (%) | Population Pyknosed Nuclei (%) | Population Tubulin-Different-Phenotype (%)
20 | COc1ccc(-n2c(C)c([N+](=O)[O-])c3ccc(O)cc32)cc1 | 20% and 19.35% | 2.53% and 2.65% | 71.03% and 35.76% | 0% and 0.66% | 0.97% and 1.85% | 27.18% and 12.96% | 80% and 80.65% | 100% and 99.34% | 26.44% and 61.59% | 27.51% and 11.11%
21 | COc1cc(C(=O)N(CCCc2ccccc2)Cc2ccc(CC(=O)O)cc2)cc(OC)c1C | 34% and 42% | 7% | 80% and 79% | 7% and 6% | 0% | 39% and 50% | 65% and 57% | 92% and 93% | 12% | 43% and 38%
22 | O=C1c2c(Br)c(Br)c(Br)c(Br)c2C(=O)N1c1ncc[nH]1 | 15.38% and 16.98% | 2.6% and 2.87% | 81.63% and 36.21% | 0% | 0.42% and 0% | 15.71% and 7.94% | 84.62% and 83.02% | 100% | – | 7.64% and 3.17%
23 | Cc1onc(-c2ccccc2Cl)c1C(=O)N(C)c1ccc(Cl)cc1 | 45% and 29% | 8% and 7% | 79% and 82% | 5% and 3% | 1% and 0% | 32% and 47% | 54% and 70% | 94% and 96% | 12% and 9% | 20%

same assay, conditions: human, 24 h, 10 µM, compound concentration 10 uM

Row | Structure (SMILES) | Total Cell Count
24 | COc1ccc(-n2c(C)c([N+](=O)[O-])c3ccc(O)cc32)cc1 | 435 and 152
25 | COc1cc(C(=O)N(CCCc2ccccc2)Cc2ccc(CC(=O)O)cc2)cc(OC)c1C | 549 and 526
26 | Cc1onc(-c2ccccc2Cl)c1C(=O)N(C)c1ccc(Cl)cc1 | 478 and 413

same assay, conditions: human, 48 h, 1 µM, compound concentration 1 uM

Row | Structure (SMILES) | Population Apoptotic (%) | Population Fragmented Nuclei (%) | Population Healthy Nuclei (%) | Population Hoechst High Intensity Objects (%) | Population Membrane Permeable-Phenotype (%) | Population Mitochondria Different-Phenotype (%) | Population Mitotic Cells (%) | Population Normal (%) | Population Pyknosed Nuclei (%) | Population Tubulin-Different-Phenotype (%)
27 | COc1ccc(-n2c(C)c([N+](=O)[O-])c3ccc(O)cc32)cc1 | 9.35% and 22.41% | 2.61% and 2.72% | 87.04% and 65.76% | 0.1% and 0% | 3.78% and 1.65% | 21% and 23.97% | 90.65% and 77.59% | 99.9% and 100% | – | –
28 | COc1cc(C(=O)N(CCCc2ccccc2)Cc2ccc(CC(=O)O)cc2)cc(OC)c1C | 30% and 26% | 12% and 9% | 77% and 83% | 1% and 3% | 1% | 16% and 17% | 69% and 73% | 98% and 96% | 9% and 7% | 11% and 9%
29 | O=C1c2c(Br)c(Br)c(Br)c(Br)c2C(=O)N1c1ncc[nH]1 | 5.76% and 12.5% | 3.26% and 4.05% | 88.03% and 68.21% | 0% and 2.26% | 3.85% and 1.69% | 10.61% and 18.64% | 94.24% and 87.5% | 100% and 97.74% | – | –
30 | Cc1onc(-c2ccccc2Cl)c1C(=O)N(C)c1ccc(Cl)cc1 | 21% and 31% | 14% and 11% | 79% and 82% | 2% | 0% and 1% | 11% and 23% | 78% and 68% | 97% | 6% and 5% | 9% and 12%

same assay, conditions: human, 48 h, 1 µM, compound concentration 1 uM

Row | Structure (SMILES) | Total Cell Count
31 | COc1cc(C(=O)N(CCCc2ccccc2)Cc2ccc(CC(=O)O)cc2)cc(OC)c1C | 812 and 753
32 | Cc1onc(-c2ccccc2Cl)c1C(=O)N(C)c1ccc(Cl)cc1 | 932 and 620

same assay, conditions: human, 48 h, 10 µM, compound concentration 10 uM

Row | Structure (SMILES) | Population Apoptotic (%) | Population Fragmented Nuclei (%) | Population Healthy Nuclei (%) | Population Hoechst High Intensity Objects (%) | Population Membrane Permeable-Phenotype (%) | Population Mitochondria Different-Phenotype (%) | Population Mitotic Cells (%) | Population Normal (%) | Population Pyknosed Nuclei (%) | Population Tubulin-Different-Phenotype (%)
33 | COc1ccc(-n2c(C)c([N+](=O)[O-])c3ccc(O)cc32)cc1 | 17.07% and 21.57% | 3.71% and 2.48% | 84.59% and 65.84% | 0.14% and 0% | 5.23% and 1.89% | 33.9% and 25.47% | 82.93% and 78.43% | 99.86% and 100% | 11.7% and 31.68% | –
34 | COc1cc(C(=O)N(CCCc2ccccc2)Cc2ccc(CC(=O)O)cc2)cc(OC)c1C | 32% and 33% | 12% and 15% | 76% and 75% | 4% and 8% | 1% | 29% and 37% | 67% and 66% | 95% and 91% | 11% and 9% | 29% and 34%
35 | O=C1c2c(Br)c(Br)c(Br)c(Br)c2C(=O)N1c1ncc[nH]1 | 13.95% and 14.89% | 5.46% and 4.92% | 88.11% and 79.67% | 0% and 0.97% | 6.62% and 4.53% | 10.78% and 11.11% | 86.05% and 85.11% | 100% and 99.03% | 6.43% and 15.41% | –
36 | Cc1onc(-c2ccccc2Cl)c1C(=O)N(C)c1ccc(Cl)cc1 | 33% and 20% | 14% and 12% | 76% and 81% | 3% | 1% and 0% | 16% and 25% | 66% and 79% | 96% | 8% and 6% | 15% and 16%

same assay, conditions: human, 48 h, 10 µM, compound concentration 10 uM

Row | Structure (SMILES) | Total Cell Count
37 | COc1cc(C(=O)N(CCCc2ccccc2)Cc2ccc(CC(=O)O)cc2)cc(OC)c1C | 729 and 632
38 | Cc1onc(-c2ccccc2Cl)c1C(=O)N(C)c1ccc(Cl)cc1 | 755 and 652
